Laboratory results: ChEMBL document CHEMBL1158391, “Synthesis and antileishmanial activity of novel 2,4,6-trisubstituted pyrimidines and 1,3,5-triazines” (Eur J Med Chem, 2009)
≈ marks a conversion by molar mass, not a printed value. Calls of active or inactive are those of the source. The rule behind the calls is not given here.

Key:
Leishmania donovani [1] = test: Antileishmanial activity against Leishmania donovani MHOM/IN/80/Dd8 promastigotes at 10 ug/ml after 72 hrs; assay type: functional
Procedure, shortened: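 Promastigotes were transfected with firefly luciferase and kept in medium 199 with 10% foetal calf serum, penicillin/streptomycin and G418. Late-log cells (5×10⁵/well) were exposed for 72 h to serial dilutions (1–10 range) in DMSO, with DMSO controls. Luminescence was read with Steady-Glo. % inhibition = (N − n)×100/N, using mean RLU of control (N) and treated (n) wells.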

Leishmania donovani [2] = test: Antileishmanial activity against Leishmania donovani MHOM/IN/80/Dd8 amastigotes infected in mouse J774A.1 cells after 72 hrs; assay type: functional, organism-based; conditions: MHOM/IN/80/Dd8, J774.A1, 72 h
Procedure, shortened: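 J774A.1 macrophages (1.5×10⁴/well) were cultured in RPMI-1640 with 10% foetal calf serum at 37 °C in CO₂. After 24 h they were infected with stationary-phase luciferase-transfected promastigotes (2.25×10⁵/well), which transform into amastigotes. Test material (0.25–10 range) in complete medium was then applied for 72 h. Steady-Glo luminescence of treated wells was compared with untreated controls.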

[3] = Cytotoxicity against mouse J774A1 cells after 72 hrs by MTT assay; assay type: cell-based, J774.A1
Procedure, shortened: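 J774A.1 cells were kept in RPMI with 10% foetal calf serum and gentamycin. Cells (1×10⁴/well) were exposed to graded concentrations diluted from DMSO stocks for 72 h at 37 °C in humidified CO₂. MTT (5 mg/ml stock in PBS) was added for 2 h, and formazan was dissolved in DMSO and read at 544 nm. CC50 was the concentration giving 50% viability loss versus medium-only cells, estimated by template.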

[4] = (§1) Selectivity index, ratio of CC50 for mouse J774A1 cells to IC50 for Leishmania donovani MHOM/IN/80/Dd8 amastigotes; assay type: functional, J774.A1
Procedure, shortened: (§2)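 Ratio of J774A.1 CC50 (MTT, 72 h) to IC50 from the luciferase assay on intracellular amastigotes in J774A.1 macrophages (72 h exposure).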

Leishmania donovani [5] = test: Antileishmanial activity against Leishmania donovani MHOM/IN/80/Dd8 amastigotes infected in golden hamster at 50 mg/kg, ip administered 5 times per day for 5 days; assay type: functional
Procedure, shortened: (§3)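 Golden hamsters infected with L. donovani MHOM/IN/80/Dd8 were randomized into groups by parasite burden, 4–6 animals per sample. Intraperitoneal dosing began 2 days after biopsy. Post-treatment biopsy was taken on day 7 after the last dose, and amastigotes were counted by Giemsa staining. Percentage inhibition was calculated from actual and initial counts in treated animals and the fold increase in untreated controls.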

Leishmania donovani [6] = test: Antileishmanial activity against Leishmania donovani MHOM/IN/80/Dd8 promastigotes at 0.5 ug/ml after 72 hrs; assay type: functional
Leishmania donovani [7] = test: Antileishmanial activity against Leishmania donovani MHOM/IN/80/Dd8 amastigotes infected in golden hamster at 20 mg/kg, ip administered 5 times per day for 5 days; assay type: functional; conditions: route intraperitoneal; procedure, shortened: as §3
Leishmania donovani [8] = test: Antileishmanial activity against Leishmania donovani MHOM/IN/80/Dd8 promastigotes at […] after 72 hrs; assay type: functional, organism-based
J774.A1 = test: as §1; assay type: functional; procedure, shortened: as §2
Leishmania donovani [9] = test: Antileishmanial activity against Leishmania donovani MHOM/IN/80/Dd8 amastigotes infected in golden hamster at 40 mg/kg, ip administered 5 times per day for 5 days; assay type: functional, organism-based; design: dose 40 mg/kg; procedure, shortened: as §3

Compound | Activity (Leishmania donovani [1]) | IC50 (Leishmania donovani [2]) | CC50 at 72 h [3] | Ratio CC50/IC50 [4] | other results
COc1cc(-c2cc(SC)nc(Nc3nc(N4CCN(C)CC4)nc(N4CCN(C)CC4)n3)n2)cc(OC)c1OC | 99.5% | 1.34 µg/mL (≈ 2.3 µM) | 16.5 µg/mL (≈ 28.4 µM) | 12.34 | –
COc1cc(-c2cc(SC)nc(Nc3nc(NC(C)C)nc(NC(C)C)n3)n2)cc(OC)c1OC | 94.5% | 1.04 µg/mL (≈ 2.08 µM) | 1.9 µg/mL (≈ 3.8 µM) | 1.82 | –
CCCNc1nc(NCCC)nc(Nc2nc(SC)cc(-c3cc(OC)c(OC)c(OC)c3)n2)n1 | 86.7% | – | 1.46 µg/mL (≈ 2.92 µM) | – | –
CCCCNc1nc(NCCCC)nc(Nc2nc(SC)cc(-c3ccc(OC)c(OC)c3)n2)n1 | 78.6% | – | – | – | –
CCN1CCN(c2nc(Nc3nc(SC)cc(-c4cc(OC)c(OC)c(OC)c4)n3)nc(N3CCN(CC)CC3)n2)CC1 | 100% | 4.56 µg/mL (≈ 7.47 µM) | 27.4 µg/mL (≈ 44.8 µM) | 6 | –
COc1ccc(-c2cc(SC)nc(Nc3nc(NCCCN4CCOCC4)nc(NCCCN4CCOCC4)n3)n2)cc1OC | 35.2% | – | – | – | –
COc1cc(-c2cc(N3CCOCC3)nc(N)n2)cc(OC)c1OC | 43.9% | – | – | – | –
COc1cc(-c2cc(NCCN3CCOCC3)nc(N)n2)cc(OC)c1OC | 68.5% | – | – | – | –
COc1cc(-c2cc(N3CCCCC3)nc(N)n2)cc(OC)c1OC | 88% | 7.09 µg/mL (≈ 20.6 µM) | 10.4 µg/mL (≈ 30.3 µM) | 1.47 | –
COc1ccc(-c2cc(SC)nc(Nc3nc(NC(C)(C)C)nc(NC(C)(C)C)n3)n2)cc1OC | inactive | – | – | – | –
CCCCNc1nc(NCCCC)nc(Nc2nc(SC)cc(-c3cc(OC)c(OC)c(OC)c3)n2)n1 | 75.5% | – | – | – | –
COc1cc(-c2cc(NCCCN3CCOCC3)nc(N)n2)cc(OC)c1OC | 46.9% | – | – | – | –
COc1ccc(-c2cc(SC)nc(Nc3nc(N4CCCCC4)nc(N4CCCCC4)n3)n2)cc1OC | 53.8% | – | – | – | –
COc1ccc(-c2cc(SC)nc(Nc3nc(N4CCOCC4)nc(N4CCOCC4)n3)n2)cc1OC | 90.5% | 9.68 µg/mL (≈ 18.4 µM) | 23.9 µg/mL (≈ 45.3 µM) | 2.46 | –
CCN(CC)CCNc1cc(-c2cc(OC)c(OC)c(OC)c2)nc(N)n1 | 95.1% | 5.12 µg/mL (≈ 13.6 µM) | 81.5 µg/mL (≈ 217 µM) | 15.92 | Activity (Leishmania donovani [5]; route intraperitoneal): 48.46%
CCCNc1nc(NCCC)nc(Nc2nc(SC)cc(-c3ccc(OC)c(OC)c3)n2)n1 | 85.6% | 2.27 µg/mL (≈ 4.82 µM) | 14.3 µg/mL (≈ 30.5 µM) | 6.31 | –

Compound | Activity (Leishmania donovani [1]) | IC50 (Leishmania donovani [2]) | CC50 at 72 h [3] | Ratio CC50/IC50 [4] | other results
COc1cc(-c2cc(SC)nc(Nc3nc(N4CCCCC4)nc(N4CCCCC4)n3)n2)cc(OC)c1OC | 90.8% | 1.8 µg/mL (≈ 3.26 µM) | 51.7 µg/mL (≈ 93.5 µM) | 28.7 | Activity (Leishmania donovani [5]; route intraperitoneal): 56.58%
CCN(CC)CCNc1nc(NCCN(CC)CC)nc(Nc2nc(SC)cc(-c3ccc(OC)c(OC)c3)n2)n1 | 94.7% | 4.88 µg/mL (≈ 8.34 µM) | 42 µg/mL (≈ 71.8 µM) | 8.6 | –
COc1cc(-c2cc(SC)nc(Nc3nc(NCCN4CCOCC4)nc(NCCN4CCOCC4)n3)n2)cc(OC)c1OC | 42.5% | – | – | – | –
COc1cc(-c2cc(SC)nc(Nc3nc(NC(C)(C)C)nc(NC(C)(C)C)n3)n2)cc(OC)c1OC | 95.8% | 2.97 µg/mL (≈ 5.62 µM) | 9.8 µg/mL (≈ 18.5 µM) | 3.29 | –
COc1ccc(-c2cc(SC)nc(Nc3nc(NCCN4CCOCC4)nc(NCCN4CCOCC4)n3)n2)cc1OC | inactive | – | – | – | –
CCN(CC)CCNc1nc(NCCN(CC)CC)nc(Nc2nc(SC)cc(-c3cc(OC)c(OC)c(OC)c3)n2)n1 | inactive | – | – | – | –
COc1ccc(-c2cc(SC)nc(Nc3nc(NC(C)C)nc(NC(C)C)n3)n2)cc1OC | inactive | – | – | – | –
N=C(N)c1ccc(OCCCCCOc2ccc(C(=N)N)cc2)cc1 [PENTAMIDINE] | – | – | 31.3 µg/mL (≈ 92 µM) | – | Activity (Leishmania donovani [6]): 85%; Activity (Leishmania donovani [7]): 84.1%
COc1cc(-c2cc(SC)nc(Nc3nc(NCCCN4CCOCC4)nc(NCCCN4CCOCC4)n3)n2)cc(OC)c1OC | 75.2% | – | – | – | –
CCN1CCN(c2nc(Nc3nc(SC)cc(-c4ccc(OC)c(OC)c4)n3)nc(N3CCN(CC)CC3)n2)CC1 | inactive | – | – | – | –
COc1cc(-c2cc(SC)nc(Nc3nc(N4CCOCC4)nc(N4CCOCC4)n3)n2)cc(OC)c1OC | 80.8% | 7.02 µg/mL (≈ 12.6 µM) | 10.8 µg/mL (≈ 19.5 µM) | 1.54 | –
CCCCNc1cc(-c2cc(OC)c(OC)c(OC)c2)nc(N)n1 | 84.4% | 4.99 µg/mL (≈ 15 µM) | 49.9 µg/mL (≈ 150 µM) | 10 | Activity (Leishmania donovani [5]; route intraperitoneal): 54.1%
COc1ccc(-c2cc(SC)nc(Nc3nc(N4CCN(C)CC4)nc(N4CCN(C)CC4)n3)n2)cc1OC | 99.8% | 0.89 µg/mL (≈ 1.61 µM) | 36.2 µg/mL (≈ 65.6 µM) | 40.71 | –
sodium stibogluconate | – | – | – | – | Activity (Leishmania donovani [8]): 40%; Ratio CC50/IC50 (J774.A1): 5.53; Activity (Leishmania donovani [5]): 48.5%; Activity (Leishmania donovani [9]): 92%
COc1cc(-c2cc(N3CCN(C)CC3)nc(N)n2)cc(OC)c1OC | 63.88% | – | – | – | –
